Experimental findings from ChEMBL document CHEMBL1131062, “Synthesis and pharmacological characterization of O-alkynyloximes of tropinone and N-methylpiperidinone as muscarinic agonists” (J Med Chem, 1998) are described below.

The structures appear in SMILES notation. Several values for one entry are separate records, joined by “and”; a condition that tells them apart may be missing. Equal entries are not always repeated.

Experiment [1] in a line: Inhibitory selectivity for Muscarinic receptors M3 and M1. Put shortly:
(§1)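 Ratios of Ki values from rat tissue displacement binding. M1 used cerebral cortex with 0.5 nM [3H]pirenzepine. M2 used heart ventricle and M3 used submandibulary gland, both with 0.3 nM [3H]-N-methylscopolamine. All incubations ran 45 min at 30 °C with test compound at 10 nM–10 mM. Ki obtained by Cheng–Prusoff. Three independent experiments.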

For experiment [2], the target named is T1, Muscarinic acetylcholine receptor M3 (Rattus norvegicus, UniProt P08483). As to the kind of experiment: Binding affinity to Muscarinic acetylcholine receptor M3 by measuring its ability to displace [3H]N-methylscopolamine binding in rat submandibulary gland. Put shortly: (§2)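 Rat submandibulary gland membranes prepared in Na+/Mg2+ HEPES buffer pH 7.4. Incubated 45 min at 30 °C with 0.3 nM [3H]-N-methylscopolamine and test compound (10 nM–10 mM). Nonspecific binding defined with 1 μM (±)-QNB. Pellet obtained by centrifugation and counted by scintillation. Triplicate determinations. Ki derived from IC50 by Cheng–Prusoff.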
T1 sequence (P08483 whole entry): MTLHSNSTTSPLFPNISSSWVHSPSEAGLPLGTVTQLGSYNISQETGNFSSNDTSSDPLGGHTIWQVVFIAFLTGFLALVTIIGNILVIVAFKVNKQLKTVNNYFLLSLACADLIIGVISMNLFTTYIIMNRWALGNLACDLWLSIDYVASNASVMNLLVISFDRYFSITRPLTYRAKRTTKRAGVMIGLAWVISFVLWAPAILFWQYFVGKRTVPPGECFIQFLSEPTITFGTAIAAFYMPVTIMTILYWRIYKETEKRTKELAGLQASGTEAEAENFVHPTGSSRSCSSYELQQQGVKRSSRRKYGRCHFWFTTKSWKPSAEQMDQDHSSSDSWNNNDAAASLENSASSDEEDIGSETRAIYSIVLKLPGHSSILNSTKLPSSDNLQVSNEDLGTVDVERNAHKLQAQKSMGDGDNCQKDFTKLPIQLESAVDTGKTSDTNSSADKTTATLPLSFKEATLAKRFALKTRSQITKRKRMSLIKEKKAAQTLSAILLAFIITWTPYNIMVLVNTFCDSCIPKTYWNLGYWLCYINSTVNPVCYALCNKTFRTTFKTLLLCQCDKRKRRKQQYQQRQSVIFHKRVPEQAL

The target of experiment [3] is T2, Muscarinic acetylcholine receptor M2 (Rattus norvegicus, UniProt P10980).
T2 sequence (P10980 whole entry): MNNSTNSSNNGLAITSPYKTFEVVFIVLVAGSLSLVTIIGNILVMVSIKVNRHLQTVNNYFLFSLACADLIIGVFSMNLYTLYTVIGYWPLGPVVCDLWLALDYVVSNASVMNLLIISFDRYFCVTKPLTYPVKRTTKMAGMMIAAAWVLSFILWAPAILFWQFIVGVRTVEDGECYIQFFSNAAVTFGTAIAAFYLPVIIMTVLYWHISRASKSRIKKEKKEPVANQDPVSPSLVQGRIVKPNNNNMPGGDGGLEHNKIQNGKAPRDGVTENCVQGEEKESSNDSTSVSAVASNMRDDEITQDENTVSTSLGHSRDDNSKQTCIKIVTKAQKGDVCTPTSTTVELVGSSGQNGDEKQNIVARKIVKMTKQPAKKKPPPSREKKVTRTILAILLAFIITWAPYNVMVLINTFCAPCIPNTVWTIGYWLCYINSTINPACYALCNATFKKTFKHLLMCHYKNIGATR
As to the kind of experiment: Binding affinity to Muscarinic acetylcholine receptor M2 by measuring its ability to displace [3H]N-methylscopolamine binding in rat heart. In a few lines:
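Rat heart ventricle membranes, homogenized in sucrose/TRIS and washed in Na+/Mg2+ HEPES buffer pH 7.4. Nonspecific binding defined with 1 μM (±)-QNB. Bound ligand separated by centrifugation and counted by scintillation. Triplicate determinations. Ki derived from IC50 by Cheng–Prusoff.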

For experiment [4], the species on record is Rattus norvegicus. Kind of experiment: Concentration required to relax phenylephrine-precontracted aortic rings by 50% in endothelium intact rat aorta. The experiment is classed as functional. The settings on record: read-out: ED50 (the source's name). Put shortly:
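Endothelium-intact rat aortic rings equilibrated 60 min at 37 °C under 95% O2/5% CO2. Endothelium confirmed by relaxation to 10^-6 M ACh. After washout, rings precontracted with 10^-7 M phenylephrine. Test compound added cumulatively (10^-6–10^-4 M) at 2-min intervals. Each ring used once. ED50 taken from percent phenylephrine response versus concentration.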

Experiment [5] deals with Muscarinic receptor M2 and M3 (Rattus norvegicus) (UniProt P08483+P10980). Kind of experiment: Inhibitory selectivity for Muscarinic receptors M3 and M2. Format: protein assay. Put shortly:
as §1

Experiment [6] is filed under the species Oryctolagus cuniculus. Kind of experiment: Concentration required to relax phenylephrine-precontracted aortic rings by 50% in endothelium denuded rabbit aorta. The conditions noted are these: read-out: ED50 (the source's name).
Experiment [7] addresses Muscarinic receptor M1 and M2 (Rattus norvegicus) (UniProt P08482+P10980). As to the kind of experiment: Inhibitory selectivity for Muscarinic receptors M2 and M1. The experiment is classed as protein assay. Put shortly:
as §1

Experiment [8] concerns the target T1, Muscarinic acetylcholine receptor M3. As to the kind of experiment: The compound was evaluated for its ability to inhibit [3H]NMS binding to Muscarinic acetylcholine receptor in submandibular salivary gland. The experiment is classed as tissue-based. Put shortly: as §2

Muscarinic receptor M1 and M2 (Rattus norvegicus), sequence (P08482 whole entry, looked up, one chain of several): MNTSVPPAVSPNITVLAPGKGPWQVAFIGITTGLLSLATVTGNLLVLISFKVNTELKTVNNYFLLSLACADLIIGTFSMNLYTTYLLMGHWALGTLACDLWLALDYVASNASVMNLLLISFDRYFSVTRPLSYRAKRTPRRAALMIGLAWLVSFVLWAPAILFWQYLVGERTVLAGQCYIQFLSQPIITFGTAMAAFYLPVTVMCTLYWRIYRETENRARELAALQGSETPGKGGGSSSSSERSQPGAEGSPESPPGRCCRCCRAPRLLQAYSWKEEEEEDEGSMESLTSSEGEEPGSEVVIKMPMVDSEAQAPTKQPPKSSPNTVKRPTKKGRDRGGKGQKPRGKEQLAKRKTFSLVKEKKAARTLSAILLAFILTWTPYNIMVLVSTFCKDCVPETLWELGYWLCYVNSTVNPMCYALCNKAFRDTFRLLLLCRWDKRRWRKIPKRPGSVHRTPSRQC
Muscarinic receptor M2 and M3 (Rattus norvegicus), sequence (P08483 whole entry, looked up, one chain of several): as the sequence (P08483 whole entry) above

One may read the Ki as a dissociation constant, usually derived from enzyme kinetics or from competition with a known ligand. A higher Ki goes with weaker binding. `C#CC(C)ON=C1CCN(C)CC1` (configuration not stated): the Selectivity ratio in experiment [1] worked out at 14; in experiment [5] it was 6.3; in experiment [7] it was 2.2. For the same compound, the results for the inhibitory constant (Ki) in experiment [2] and in experiment [3] were 79.4 µM and 12.6 µM, respectively. Moreover, the EC50 in experiment [4] turned out to be 7.8 µM; in experiment [6], 41 µM.

As for `CN1C2CCC1CC(=NO)C2`, the Selectivity ratio in experiment [1] came out at 1.4; in experiment [5] it was 18; in experiment [7], 0.74. Also, the Ki in experiment [2] is 794 µM; in experiment [3] it was 39.8 µM. Besides, the EC50 in experiment [4] came out at 53 µM; in experiment [6] it was 320 µM.

Take `C#CCON=C1CC2CCC(C1)N2C`: the Selectivity ratio in experiment [1] was 4.6; in experiment [5], 1.1; in experiment [7], 4.2. For the same compound, in experiment [3], the Ki is 6.31 µM and 25.1 µM. In addition, the EC50 in experiment [4] turned out to be 3.5 µM; in experiment [6], 7.1 µM.

Take `C#CC(CC)ON=C1CC2CCC(C1)N2C` (configuration not stated): the Selectivity ratio in experiment [1] stood at 22; in experiment [5], 1.1; in experiment [7] it was 20. For the same compound, the Ki in experiment [2] and in experiment [3] was 6.31 µM each time. Further, the EC50 in experiment [4] is 5.5 µM; in experiment [6], 41 µM.

With `CON=C1CCN(C)CC1`, the Selectivity ratio was 0.51 in experiment [1], 0.71 in experiment [5] and 0.74 in experiment [7]. In addition, the Ki in experiment [2] was 25.1 µM; in experiment [3], 39.8 µM. The EC50 in experiment [4] came to 13 µM; in experiment [6], 260 µM.

For the compound `CC#CCON=C1CC2CCC(C1)N2C`, the figures for the Selectivity ratio in experiment [1], in experiment [5] and in experiment [7] were 27, 1.1 and 24, respectively. The inhibition constant (Ki) in experiment [2] was 15.8 µM; in experiment [3] it was 12.6 µM; in experiment [8], 20 µM. Besides, the values for the EC50 in experiment [4] and in experiment [6] were 3.4 µM and 4.8 µM, respectively.

Regarding `CCC#CCON=C1CC2CCC(C1)N2C`, the Selectivity ratio in experiment [1] was 0.56; in experiment [5], 0.23; in experiment [7], 2.4. The Ki is 3.16 µM in experiment [2], 12.6 µM in experiment [3] and 79.4 µM in experiment [8]. In addition, the EC50 turned out to be 1.3 µM in experiment [4] and 3.5 µM in experiment [6].

As for `CON=C1CC2CCC(C1)N2C`, the Selectivity ratio was found to be 0.1 in experiment [1], 0.74 in experiment [5] and 0.14 in experiment [7]. Besides, the inhibitory constant (Ki) in experiment [2] is 100 µM; in experiment [3] it was 126 µM. The EC50 in experiment [4] and in experiment [6] was 11 µM each time.

On to `CC#CCON=C1CCN(C)CC1`, for which the Selectivity ratio came to 35 in experiment [1], 17 in experiment [5] and 2 in experiment [7]. Moreover, the inhibition constant Ki is 126 µM in experiment [2] and 7.94 µM in experiment [3]. For the same compound, the EC50 in experiment [4] and in experiment [6] was 8.7 µM each time.

`CC#CCCON=C1CCN(C)CC1`: the Selectivity ratio in experiment [1] worked out at 2; in experiment [5] it was 0.27; in experiment [7], 7.5. For the same compound, the Ki was 39.8 µM in experiment [2] and 15.8 µM in experiment [3]. The EC50 in experiment [4] was 6.3 µM.

Turning to `C#CCON=C1CCN(C)CC1`, the Selectivity ratio in experiment [1] stood at 0.42; in experiment [5], 0.72; in experiment [7], 0.59. Besides, the Ki in experiment [2] was 20 µM; in experiment [3], 25.1 µM. Also, the figures for the EC50 in experiment [4] and in experiment [6] were 6.8 µM and 11 µM, respectively.

Take `C#CCC(C)ON=C1CCN(C)CC1` (configuration not stated): the Selectivity ratio in experiment [1] came to 15; in experiment [5], 5.4; in experiment [7] it was 2.9. The inhibitory constant (Ki) in experiment [2] was 50.1 µM; in experiment [3], 10 µM. For the same compound, the EC50 came to 5 µM in experiment [4] and 25 µM in experiment [6].

In the case of `C[N+](C)(C)CC#CCOC(=O)Nc1cccc(Cl)c1`, the Selectivity ratio in experiment [1] came to 0.46; in experiment [5], 0.33; in experiment [7] it was 1.4. The compound further showed an inhibitory constant (Ki) in experiment [3] of 6.31 µM. Besides, the figures for the EC50 in experiment [4] and in experiment [6] were 9.6 µM and 0.35 µM, respectively.

Regarding `C#CCCCON=C1CC2CCC(C1)N2C`, the Selectivity ratio worked out at 16 in experiment [1], 1.3 in experiment [5] and 12 in experiment [7]. For the same compound, the values for the inhibition constant Ki in experiment [2] and in experiment [3] were 10 µM and 6.31 µM, respectively. The figures for the EC50 in experiment [4] and in experiment [6] were 5.9 µM and 6.5 µM, respectively.

Consider `COC(=O)C1=CCCN(C)C1` [ARECOLINE], for which the EC50 in experiment [4] is 1.6 µM.

As for `C#CCCON=C1CCN(C)CC1`, the results for the Selectivity ratio in experiment [1], in experiment [5] and in experiment [7] were 25, 3.7 and 6.2, respectively. Also, the inhibition constant Ki was 39.8 µM in experiment [2] and 10 µM in experiment [3]. Besides, the EC50 is 7.4 µM in experiment [4] and 28 µM in experiment [6].

As to `C#CC(CC)ON=C1CCN(C)CC1` (configuration not stated), the Selectivity ratio in experiment [1] amounted to 1.5; in experiment [5], 0.85; in experiment [7], 1.8. The Ki in experiment [2] and in experiment [3] was 10 µM each time. In addition, the EC50 came to 7.6 µM in experiment [4] and 18 µM in experiment [6].

`C#CCC(C)ON=C1CC2CCC(C1)N2C` (configuration not stated): the Selectivity ratio stood at 29 in experiment [1], 1.8 in experiment [5] and 16 in experiment [7]. Moreover, the Ki was 3.16 µM in experiment [2] and 1.58 µM in experiment [3]. The values for the EC50 in experiment [4] and in experiment [6] were 5.4 µM and 23 µM, respectively.

In the case of `CC#CCCON=C1CC2CCC(C1)N2C`, the Selectivity ratio in experiment [1] was determined as 3; in experiment [5], 0.66; in experiment [7], 4.5. Further, the Ki in experiment [2] was 2.51 µM; in experiment [3] it was 3.16 µM. Further, the EC50 in experiment [4] came out at 7.8 µM; in experiment [6], 9.8 µM.

`C#CCCCON=C1CCN(C)CC1`: the Selectivity ratio in experiment [1] stood at 1.7; in experiment [5], 1.5; in experiment [7], 1.1. Besides, the inhibition constant (Ki) in experiment [2] is 15.8 µM; in experiment [3], 10 µM. In addition, the values for the EC50 in experiment [4] and in experiment [6] were 9.3 µM and 13 µM, respectively.

With `CN1CCC(=NO)CC1`, the Selectivity ratio was 7.6 in experiment [1], 8.5 in experiment [5] and 0.9 in experiment [7]. The Ki in experiment [2] was 3160 µM; in experiment [3] it was 398 µM. Moreover, the EC50 in experiment [4] came out at 43 µM; in experiment [6], 78 µM.

`O=C1CCCN1CC#CCN1CCCC1` [OXOTREMORINE]: the Selectivity ratio in experiment [1] was 0.63; in experiment [5], 2; in experiment [7], 0.32. Further, the Ki is 0.398 µM in experiment [2] and 0.2 µM in experiment [3]. Further, the EC50 in experiment [4] stood at 0.044 µM.

Consider `C#CC(C)ON=C1CC2CCC(C1)N2C` (configuration not stated), for which the Selectivity ratio in experiment [1] stood at 0.46; in experiment [5], 0.72; in experiment [7], 4.5. For the same compound, the Ki in experiment [2] was 3.98 µM; in experiment [3], 6.31 µM. For the same compound, the EC50 came to 6.9 µM in experiment [4] and 26 µM in experiment [6].

As to `CCC#CCON=C1CCN(C)CC1`, the figures for the Selectivity ratio in experiment [1], in experiment [5] and in experiment [7] were 5.4, 1.4 and 4, respectively. For the same compound, the inhibitory constant (Ki) is 20 µM in experiment [2] and 15.8 µM in experiment [3]. For the same compound, the EC50 in experiment [4] is 6.2 µM; in experiment [6], 12 µM.

Turning to `C#CCCON=C1CC2CCC(C1)N2C`, the Selectivity ratio in experiment [1] turned out to be 6.8; in experiment [5] it was 0.34; in experiment [7], 19. The Ki in experiment [2] is 10 µM; in experiment [3], 31.6 µM. Besides, the EC50 was found to be 5.3 µM in experiment [4] and 15 µM in experiment [6].
